Series [1] relates to four cancer cell lines (A-549, MCF-7, Panc-1, HT-29). Put plainly: Antiproliferative assay, average over four cancer cell lines. The following applies: for GI50: Homo sapiens, read-out: Antiproliferative activity, Average (GI50). Format: cell-based, human.
In series [2] the test system is HT-29 (colon cancer cell line). Description: Antiproliferative assay, HT-29. Type of series: cell-based. The following applies: Homo sapiens, HT-29, read-out: Antiproliferative activity IC50 ± SEM, HT-29.
Series [3] relates to A-549 (epithelial cancer cell line). Put plainly: Antiproliferative assay, A-549. Type of series: cell-based. As to conditions: Homo sapiens, A549, read-out: Antiproliferative activity IC50 ± SEM, A-549.
Series [4] deals with MCF-7 (breast cancer cell line). Description: Antiproliferative assay, MCF-7. Format: cell-based. The following applies: Homo sapiens, MCF7, read-out: Antiproliferative activity IC50 ± SEM, MCF-7.
A further series is described as follows: Cell viability assay. Format: cell-based. The following applies: human, MCF-10A mammary gland epithelial cells.
The test system of series [5] is Panc-1 (pancreas cancer cell line). Description: Antiproliferative assay, Panc-1. Type of series: cell-based. The following applies: Homo sapiens, PANC-1, read-out: Antiproliferative activity IC50 ± SEM, Panc-1.
The test system of a further series is Caspase-8. Description: Caspase-8 assay in Panc-1. Format: cell-based, human. The following applies: Panc-1 cells; for Caspase-8 Fold change: vs control untreated cells.
A further series relates to Bcl-2. Description: Bcl-2 assay in Panc-1. Type of series: cell-based, human. As to conditions: Panc-1 cells; for Bcl-2 Fold reduction: vs control untreated cells.
For a further series, the target named is EGFR^T790M (Homo sapiens, UniProt P00533, T790M). Description: biochemical.
The test system of another series is Bax. Description: Bax assay in Panc-1. Type of series: cell-based, human. As to conditions: Panc-1 cells; for Bax Fold change: vs control untreated cells. In a few lines:
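Bax protein in treated Panc-1 cells, read as concentration in pg/mL. Fold induction is relative to untreated Panc-1 control cells. Staurosporine serves as reference compound.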

The subject of a further series is Caspase-3. Put plainly: Caspase-3 assay in Panc-1. Format: cell-based, human. As to conditions: Panc-1 cells; for Caspase-3 Fold change: vs control untreated cells.
The target in another series is EGFR^WT (Homo sapiens, UniProt P00533). Description: EGFR inhibitory assay. Format: biochemical.
[6] abbreviates: antiproliferative, four cancer cell lines.

Values joined by “and” are separate entries in the source; they are usually repeats but may differ in a detail not shown here. Identical values can stand only once.

Sequence of EGFR^WT (P00533 669-1210): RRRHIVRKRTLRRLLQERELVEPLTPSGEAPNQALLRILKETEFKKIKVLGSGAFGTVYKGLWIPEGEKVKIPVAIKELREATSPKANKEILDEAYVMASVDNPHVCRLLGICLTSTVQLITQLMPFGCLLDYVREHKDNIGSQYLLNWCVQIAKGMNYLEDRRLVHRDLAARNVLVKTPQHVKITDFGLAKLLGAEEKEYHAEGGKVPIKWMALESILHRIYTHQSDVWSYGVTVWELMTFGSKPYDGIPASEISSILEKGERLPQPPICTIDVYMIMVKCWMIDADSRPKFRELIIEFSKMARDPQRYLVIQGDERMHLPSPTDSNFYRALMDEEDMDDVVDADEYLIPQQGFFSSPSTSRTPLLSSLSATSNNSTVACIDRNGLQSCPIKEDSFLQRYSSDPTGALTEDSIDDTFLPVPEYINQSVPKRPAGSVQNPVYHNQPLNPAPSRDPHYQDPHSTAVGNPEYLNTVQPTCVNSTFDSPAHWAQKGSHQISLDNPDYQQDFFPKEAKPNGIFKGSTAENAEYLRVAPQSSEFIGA
Sequence of EGFR^T790M (P00533 25-1210 T790M): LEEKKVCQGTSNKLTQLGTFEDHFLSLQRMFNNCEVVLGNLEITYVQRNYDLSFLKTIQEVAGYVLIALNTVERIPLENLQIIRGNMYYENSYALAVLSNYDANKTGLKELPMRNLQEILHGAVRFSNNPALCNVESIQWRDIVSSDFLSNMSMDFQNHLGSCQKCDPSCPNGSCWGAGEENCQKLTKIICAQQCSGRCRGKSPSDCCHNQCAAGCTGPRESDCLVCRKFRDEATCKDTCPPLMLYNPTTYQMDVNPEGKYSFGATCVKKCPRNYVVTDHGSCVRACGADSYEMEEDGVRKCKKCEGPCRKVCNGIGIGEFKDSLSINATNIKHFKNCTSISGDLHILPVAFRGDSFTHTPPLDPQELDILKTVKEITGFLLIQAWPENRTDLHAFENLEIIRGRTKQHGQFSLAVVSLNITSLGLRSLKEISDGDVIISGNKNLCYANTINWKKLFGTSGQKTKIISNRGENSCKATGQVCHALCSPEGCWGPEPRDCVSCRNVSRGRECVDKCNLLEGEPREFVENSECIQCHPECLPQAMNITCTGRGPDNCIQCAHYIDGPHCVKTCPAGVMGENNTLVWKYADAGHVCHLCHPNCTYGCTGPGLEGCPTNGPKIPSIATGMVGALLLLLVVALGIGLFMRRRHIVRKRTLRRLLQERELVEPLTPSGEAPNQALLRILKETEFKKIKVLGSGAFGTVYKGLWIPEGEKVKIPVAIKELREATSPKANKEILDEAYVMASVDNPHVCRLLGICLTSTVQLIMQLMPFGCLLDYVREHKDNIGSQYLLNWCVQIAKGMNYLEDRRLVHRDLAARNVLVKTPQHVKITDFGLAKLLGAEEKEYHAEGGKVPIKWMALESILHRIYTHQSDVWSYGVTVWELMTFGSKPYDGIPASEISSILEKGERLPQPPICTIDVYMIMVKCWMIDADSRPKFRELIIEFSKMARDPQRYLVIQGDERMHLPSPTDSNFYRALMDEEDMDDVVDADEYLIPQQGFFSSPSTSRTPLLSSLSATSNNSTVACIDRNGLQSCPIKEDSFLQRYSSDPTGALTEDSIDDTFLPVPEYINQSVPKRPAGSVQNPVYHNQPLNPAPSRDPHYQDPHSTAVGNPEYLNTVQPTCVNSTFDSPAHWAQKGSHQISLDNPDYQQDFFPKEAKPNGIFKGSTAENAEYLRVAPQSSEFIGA

With `CO/C=C/c1c(C(=O)NCCc2ccccc2)[nH]c2ccc(Cl)cc12` [Compound 5a, (E)-5-Chloro-3–(2-methoxyvinyl)-N-phenethyl-1H-indole-2-carboxamide], the GI50 (usually the concentration that inhibits growth by half) in series [1] came to 76 nM. In addition, the “fold less potent than compound 5f (GI50)” value in [1] (setting [6]) is recorded as 2.5 fold. For the same molecule, the IC50 (as a rule, the concentration that inhibits the measured activity by half) in series [2] amounted to 75 ± 8 nM; in series [3], 75 ± 8 nM; in series [4], 79 ± 8 nM; in [5] it was 73 ± 7 nM. The viability (usually a read-out of living cells in per cent, often relative to untreated cells) at 96 h, 50 µM in the series “Cell viability assay” is 91%.
For `CO/C=C/c1c(C(=O)NC(CO)Cc2ccccc2)[nH]c2ccc(Cl)cc12` (stereo not drawn) [Compound 6a, (E)-5-chloro-N-(1-hydroxy-3-phenylpropan-2-yl)-3-(2-methoxyvinyl)-1H-indole-2-carboxamide], in series [1], the GI50 came to 89 nM. For the same molecule, the IC50 was found to be 89 ± 9 nM in series [2], 89 ± 9 nM in series [3], 92 ± 9 nM in series [4] and 85 ± 9 nM in series [5]. Besides, the viability at 96 h, 50 µM in the series “Cell viability assay” turned out to be 86%.
Consider `O=c1c2[nH]c3ccc(Cl)cc3c2ccn1CCc1ccccc1` [Compound 7a, 6-chloro-2-phenethyl-2,9-dihydro-1H-pyrido[3,4-b]indol-1-one], for which the concentration for 50% growth inhibition (GI50) in series [1] came to 54 nM. The IC50 in series [2] worked out at 55 ± 5 nM; in series [3] it was 53 ± 5 nM; in series [4], 57 ± 5 nM; in [5], 51 ± 5 nM. For the same molecule, the viability at 96 h, 50 µM in the series “Cell viability assay” worked out at 90%.
Turning to `CO/C=C/c1c(C(=O)NCCc2ccc(N3CCCCC3)cc2)[nH]c2ccc(Cl)cc12` [Compound 5b, (E)-5-chloro-3–(2-methoxyvinyl)-N-(4-(piperidin-1-yl)phenethyl)-1H-indole-2-carboxamide], in series [1], the GI50 was 77 nM. Moreover, the IC50 was 78 ± 7 nM in series [2], 76 ± 7 nM in [3], 79 ± 7 nM in [4] and 75 ± 7 nM in [5]. The same molecule came in with a viability at 96 h, 50 µM in “Cell viability assay” of 89%.
Take `CO/C=C/c1c(C(=O)NC2c3ccccc3-c3ccccc32)[nH]c2ccc(Cl)cc12` [Compound 6b, (E)-5-chloro-N-(9H-fluoren-9-yl)-3-(2-methoxyvinyl)-1H-indole-2-carboxamide]: the GI50 in [1] was found to be 102 nM. The IC50 in [2] came out at 104 ± 10 nM; in series [3] it was 102 ± 10 nM; in series [4] it was 105 ± 10 nM; in [5] it was 97 ± 10 nM. This molecule registered a viability at 96 h, 50 µM in “Cell viability assay” of 87%.
As to `CO/C=C/c1c(C(=O)NCCc2ccc(N3CCCC3C)cc2)[nH]c2ccc(Cl)cc12` (stereo not drawn) [Compound 5f, (E)-5-chloro-3-(2-methoxyvinyl)-N-(4-(2-methylpyrrolidin-1-yl)phenethyl)-1H-indole-2-carboxamide], in series [1], the GI50 turned out to be 29 nM. Also, the “Caspase-8 Conc” value in the series on Caspase-8 came to 2.10 ng/mL. The “Caspase-8 Fold change” value with Caspase-8 is recorded as 25. The “Bcl-2 Conc” value with Bcl-2 was 0.80 ng/mL. Moreover, the “Bcl-2 Fold reduction” value in the series on Bcl-2 is 6. Also, the IC50 was 9.5 ± 2 nM on EGFR^T790M; 30 ± 3 nM in [2]; 28 ± 3 nM in series [3]; 30 ± 3 nM in [4]; 68 ± 4 nM at EGFR^WT; 27 ± 3 nM in [5]. Moreover, the “Bax Conc” value in the series with Bax is 305 pg/mL and 305.50 pg/mL. Besides, the “Bax Fold change” value with Bax is given as 37. In the series on Caspase-3, the “Caspase-3 Conc” value was determined as 560.2 ± 5.0 pg/mL. Further, the viability at 96 h, 50 µM in the series “Cell viability assay” was determined as 87%.
On to `CN[C@@H]1C[C@H]2O[C@@](C)([C@@H]1OC)n1c3ccccc3c3c4c(c5c6ccccc6n2c5c31)C(=O)NC4` [Staurosporine, reference compound], for which, in the series on Caspase-8, the “Caspase-8 Conc” value was found to be 1.75 ng/mL and the “Caspase-8 Fold change” value is reported as 21. In addition, in the series with Bcl-2, the “Bcl-2 Conc” value came to 0.98 ng/mL and the “Bcl-2 Fold reduction” value came to 5. Moreover, the “Bax Conc” value with Bax was 276 pg/mL and 276.20 pg/mL. Moreover, in the series with Caspase-3, the “Caspase-3 Conc” value is 503.2 ± 4.0 pg/mL and the “Caspase-3 Fold change” value is 7.6.
As for `C#Cc1cccc(Nc2ncnc3cc(OCCOC)c(OCCOC)cc23)c1` [Erlotinib, reference compound], the GI50 in series [1] came out at 33 nM. The IC50 in [2] was determined as 30 ± 3 nM; in series [3] it was 30 ± 3 nM; in [4], 40 ± 3 nM; in series [5] it was 30 ± 3 nM.
Regarding `CO/C=C/c1c(C(=O)NCCc2cccc(N3CCCCC3)c2)[nH]c2ccc(Cl)cc12` [Compound 5c, (E)-5-chloro-3–(2-methoxyvinyl)-N-(3-(piperidin-1-yl)phenethyl)-1H-indole-2-carboxamide], in series [1], the GI50 stood at 47 nM. Moreover, in [1] (setting [6]), the “fold more potent than compound 5b (GI50)” value was 1.6 fold. Also, the IC50 turned out to be 47 ± 5 nM in series [2]; 45 ± 5 nM in [3]; 49 ± 5 nM in series [4]; 102 ± 7 nM against EGFR^WT; 45 ± 5 nM in series [5]. Also, the viability at 96 h, 50 µM in “Cell viability assay” amounted to 87%.
Turning to `CO/C=C/c1c(C(=O)NCCc2ccc(N(C)C)cc2)[nH]c2ccc(Cl)cc12` [Compound 5d, (E)-5-chloro-N-(4-(dimethylamino)phenethyl)-3-(2-methoxyvinyl)-1H-indole-2-carboxamide], the GI50 in [1] stood at 36 nM. Besides, the IC50 in series [2] was found to be 38 ± 4 nM; in [3], 34 ± 4 nM; in series [4], 38 ± 3 nM; at EGFR^WT, 85 ± 5 nM; in series [5] it was 35 ± 3 nM. Moreover, the viability at 96 h, 50 µM in “Cell viability assay” amounted to 89%.
With `CO/C=C/c1c(C(=O)NCc2nc3ccccc3[nH]2)[nH]c2ccc(Cl)cc12` [Compound 6f, (E)-N-((1H-benzo[d]imidazol-2-yl)methyl)-5-chloro-3–(2-methoxyvinyl)-1H-indole-2-carboxamide], the GI50 in [1] turned out to be 41 nM. Also, the IC50 worked out at 42 ± 4 nM in series [2]; 40 ± 4 nM in [3]; 42 ± 4 nM in series [4]; 93 ± 6 nM on EGFR^WT; 38 ± 4 nM in series [5]. For the same molecule, in “Cell viability assay”, the viability at 96 h, 50 µM came out at 89%.
Regarding `CO/C=C/c1c(C(=O)NCCc2ccc(N3CCCC3)cc2)[nH]c2ccc(Cl)cc12` [Compound 5e, (E)-5-chloro-3-(2-methoxyvinyl)-N-(4-(pyrrolidin-1-yl)phenethyl)-1H-indole-2-carboxamide], the GI50 in series [1] turned out to be 70 nM. Besides, the IC50 in series [2] worked out at 71 ± 7 nM; in series [3], 70 ± 7 nM; in series [4], 73 ± 7 nM; in series [5], 67 ± 7 nM. The molecule also gave a viability at 96 h, 50 µM in the series “Cell viability assay” of 90%.
Take `CO/C=C/c1c(C(=O)N2CCC(Cc3ccccc3)CC2)[nH]c2ccc(Cl)cc12` [Compound 6e, (E)-(4-benzylpiperidin-1-yl)(5-chloro-3–(2-methoxyvinyl)-1H-indol-2-yl) methanone]: the GI50 in series [1] came to 45 nM. The IC50 was found to be 45 ± 5 nM in series [2]; 45 ± 5 nM in series [3]; 47 ± 5 nM in series [4]; 98 ± 7 nM against EGFR^WT; 43 ± 4 nM in series [5]. Also, the viability at 96 h, 50 µM in the series “Cell viability assay” was 91%.
Consider `CO/C=C/c1c(C(=O)N2CCN(c3ccccc3)CC2)[nH]c2ccc(Cl)cc12` [Compound 6d, (E)-(5-chloro-3–(2-methoxyvinyl)-1H-indol-2-yl)(4-phenylpiperazin-1-yl) methanone], for which the GI50 in [1] was determined as 85 nM. The IC50 in series [2] is 85 ± 8 nM; in [3], 85 ± 8 nM; in series [4], 87 ± 8 nM; in [5] it was 81 ± 8 nM. Further, the viability at 96 h, 50 µM in the series “Cell viability assay” turned out to be 89%.
Consider `O=c1c2[nH]c3ccc(Cl)cc3c2ccn1CCc1ccc(N2CCCCC2)cc1` [Compound 7b, 6-chloro-2–(4-(piperidin-1-yl)phenethyl)-2,9-dihydro-1H-pyrido[3,4-b]indol-1-one], for which, in series [1], the GI50 came out at 57 nM. Besides, the IC50 in series [2] came out at 57 ± 6 nM; in series [3] it was 57 ± 6 nM; in [4], 59 ± 6 nM; in series [5], 55 ± 5 nM. Further, the viability at 96 h, 50 µM in the series “Cell viability assay” is 89%.
As to `CO/C=C/c1c(C(=O)NCCc2ccc(N3CCOCC3)cc2)[nH]c2ccc(Cl)cc12` [Compound 5g, (E)-5-chloro-3-(2-methoxyvinyl)-N-(4-morpholinophenethyl)-1H-indole-2-carboxamide], the GI50 in [1] came out at 31 nM. Besides, the “Caspase-8 Conc” value in the series with Caspase-8 was found to be 1.97 ng/mL. Further, the “Caspase-8 Fold change” value in the series with Caspase-8 is given as 23. For the same molecule, in the series on Bcl-2, the “Bcl-2 Conc” value worked out at 0.84 ng/mL. For the same molecule, the “Bcl-2 Fold reduction” value in the series on Bcl-2 came to 6. Further, the IC50 at EGFR^T790M came out at 11.9 ± 3 nM; in series [2], 32 ± 3 nM; in [3], 30 ± 3 nM; in series [4] it was 32 ± 3 nM; at EGFR^WT it was 74 ± 5 nM; in [5], 30 ± 3 nM. In addition, the “Bax Conc” value was 299.40 pg/mL in the series on Bax and 299 pg/mL in the series with Bax (listed as 5 g). Further, the “Bax Fold change” value in the series on Bax is listed as 36. For the same molecule, the “Caspase-3 Conc” value in the series with Caspase-3 was 542.5 ± 5.0 pg/mL. The “Caspase-3 Fold change” value was 8.3 with Caspase-3 and “approximately 8” in the series with Caspase-3 (listed as 5 g). The molecule further registered a viability at 96 h, 50 µM in “Cell viability assay” of 89%.
For the molecule `CO/C=C/c1c(C(=O)NCc2ccccc2)[nH]c2ccc(Cl)cc12` [Compound 6c, (E)-N-benzyl-5-chloro-3-(2-methoxyvinyl)-1H-indole-2-carboxamide], in [1], the GI50 amounted to 66 nM. For the same molecule, the IC50 in series [2] was 64 ± 6 nM; in series [3] it was 67 ± 6 nM; in series [4] it was 69 ± 6 nM; in [5], 62 ± 6 nM. In “Cell viability assay”, this molecule gave a viability at 96 h, 50 µM of 85%.
